Measured values: ChEMBL document CHEMBL4732111, “A greener protocol for the synthesis of phosphorochalcogenoates: Antioxidant and free radical scavenging activities” (Eur J Med Chem, 2021)

What was measured:
Brain [1] = assay: Antioxidant activity in Swiss mouse brain cerebral tissue assessed as inhibition of SNP-induced lipid peroxidation by measuring TBARS level at 10 uM incubated for 1 hr relative to control; format: functional, tissue-based; set-up: scale not given: the % may be the effect or the level left
Summary of the method: (§1)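 Whole brain of male adult Swiss mice homogenized in cold 50 mM Tris-HCl pH 7.4 (1/5 w/v) and spun 2400 g, 10 min, 4 °C; supernatant S1 used. Peroxidation induced with sodium nitroprusside in the presence of compound. Then SDS 8.1%, TBA 0.8% and acetic acid/HCl pH 3.4 added, heated 95 °C for 2 h; MDA measured as marker. Trolox 10 µM as positive control. n = 3; one-way ANOVA with Tukey versus induced.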

Brain [2] = assay: Antioxidant activity in Swiss mouse brain cerebral tissue assessed as inhibition of sodium azide-induced reactive species production by measuring fluorescence unit at 10 uM by DCHF-DA dye based spectrofluorimetric method (reference value: 139 +/- 26.8 U); format: functional
[3] = Antioxidant activity assessed as ferric ion reducing activity by measuring absorbance at 10 uM measured after 40 mins by FRAP assay (reference value: 0.11 +/- 0.02); format: functional
Summary of the method: (§2)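 Compounds at 10–500 µM mixed with FRAP reagent (FeCl3, triazine and sodium acetate buffer pH 3.2; 10:1:1). Incubated 40 min at 37 °C in the dark; absorbance reported. Vehicle and Trolox 10 µM as controls. Mean ± SEM, n = 3; one-way ANOVA with Tukey versus vehicle.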

[4] = Antioxidant activity assessed as DPPH radical scavenging activity at 10 uM incubated for 30 mins under dark condition relative to control; format: functional
Summary of the method: (§3)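 Compounds at 10–500 µM mixed with ethanolic DPPH solution. Incubated 30 min at 30 °C in the dark, then absorbance read at 517 nm. Scavenging expressed as percent relative to vehicle; Trolox 10 µM as positive control. Mean ± SEM, n = 3; one-way ANOVA with Tukey.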

[5] = Antioxidant activity assessed as ABTS radical scavenging activity at 10 uM relative to control; format: functional
Summary of the method: (§4)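 Compounds at 10–500 µM mixed with ABTS•+ solution; scavenging read as fall in absorbance at 734 nm, expressed as percent scavenging relative to vehicle. Trolox 10 µM as positive control. Mean ± SEM, n = 3; one-way ANOVA with Tukey.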

[6] = Stability of compound in Na2CO3 measured after 24 hrs; format: physicochemical
[7] = Stability of compound exposed to blue LED light using DMSO as solvent measured after 24 hrs; format: physicochemical
[8] = Stability of compound exposed to blue LED light using DCM as solvent measured after 24 hrs; format: physicochemical
[9] = Stability of compound exposed to blue LED light using EtOH as solvent measured after 24 hrs; format: physicochemical
[10] = Stability of compound in TsOH measured after 24 hrs; format: physicochemical
[11] = Antioxidant activity assessed as ferric ion reducing activity by measuring absorbance at 50 uM measured after 40 mins by FRAP assay (reference value: 0.11 +/- 0.02); format: functional; summary of the method: as §2
[12] = Antioxidant activity assessed as ferric ion reducing activity by measuring absorbance at 100 uM measured after 40 mins by FRAP assay (reference value: 0.11 +/- 0.02); format: functional; summary of the method: as §2
[13] = Antioxidant activity assessed as ferric ion reducing activity by measuring absorbance at 500 uM measured after 40 mins by FRAP assay (reference value: 0.11 +/- 0.02); format: functional; summary of the method: as §2
[14] = Antioxidant activity assessed as DPPH radical scavenging activity at 50 uM incubated for 30 mins under dark condition relative to control; format: functional; summary of the method: as §3
[15] = Antioxidant activity assessed as DPPH radical scavenging activity at 100 uM incubated for 30 mins under dark condition relative to control; format: functional; summary of the method: as §3
[16] = Antioxidant activity assessed as DPPH radical scavenging activity at 500 uM incubated for 30 mins under dark condition relative to control; format: functional; summary of the method: as §3
[17] = Antioxidant activity assessed as ABTS radical scavenging activity at 50 uM relative to control; format: functional; summary of the method: as §4
[18] = Antioxidant activity assessed as ABTS radical scavenging activity at 100 uM relative to control; format: functional; summary of the method: as §4
[19] = Antioxidant activity assessed as ABTS radical scavenging activity at 500 uM relative to control; format: functional; summary of the method: as §4
[20] = Ex vivo antioxidant activity in Swiss mouse assessed as inhibition of canola oil-induced lipid peroxidation in brain by measuring TBARS level at 10 mg/kg, ig measured after 30 mins (reference value: 91.91 +/- 9.38 /g); format: functional; settings: 0.5 h
[21] = Ex vivo antioxidant activity in Swiss mouse assessed as inhibition of canola oil-induced lipid peroxidation in liver by measuring TBARS level at 10 mg/kg, ig measured after 30 mins (reference value: 271.5 +/- 43.88 /g); format: functional; settings: 0.5 h
[22] = Ex vivo antioxidant activity in Swiss mouse assessed as inhibition of canola oil-induced lipid peroxidation in kidney by measuring TBARS level at 10 mg/kg, ig measured after 30 mins (reference value: 438.20 +/- 27.59 /g); format: functional; settings: 0.5 h
[23] = Ex vivo antioxidant activity in Swiss mouse assessed as inhibition of canola oil-induced glutathione peroxidase activity in brain by measuring oxidation of NADPH at 10 mg/kg, ig measured after 30 mins by spectrophotometric method (reference value: 12.8 +/- 2.28 nmol/g); format: functional; settings: 0.5 h
Summary of the method: (§5)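 Swiss mice dosed orally at 10 mg/kg (vehicle canola oil); brain S1 prepared 30 min later. SOD measured as inhibition of epinephrine autoxidation in Na2CO3 50 mM pH 10.3 at 480 nm, one unit = 50% inhibition at 26 °C. GPx measured as NADPH decay coupled to glutathione reductase with H2O2 and GSH. Mean ± SEM, 6 mice per group; Student's t-test.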

[24] = Ex vivo antioxidant activity in Swiss mouse assessed as inhibition of canola oil-induced superoxide dismutase activity in brain by measuring SOD activity at 10 mg/kg, ig measured after 30 mins by spectrophotometric method (reference value: 25.44 +/- 4.12 U/min); format: functional; settings: 0.5 h; summary of the method: as §5
[25] = Toxicity in Swiss mouse assessed as change in plasma urea level at 10 mg/kg, ig measured after 30 mins (reference value: 90.31 +/- 0.74 mg/dl); format: organism-based; settings: in vivo, po, 0.5 h
Summary of the method: (§6)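 Swiss mice dosed intragastrically at 10 mg/kg (control canola oil 10 mL/kg). After 30 min, blood taken by heart puncture into heparin under light isoflurane anesthesia. Plasma obtained at 200 g for 10 min, hemolyzed samples discarded. ALT, AST, urea and creatinine measured with commercial kits. 5–6 mice per group; Student's t-test.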

[26] = Toxicity in Swiss mouse assessed as change in plasma creatinine level at 10 mg/kg, ig measured after 30 mins (reference value: 1.77 +/- 0.05 mg/dl); format: organism-based; settings: in vivo, po, 0.5 h; summary of the method: as §6
[27] = Toxicity in Swiss mouse assessed as change in plasma AST level at 10 mg/kg, ig measured after 30 mins (reference value: 148 +/- 8.08 […]); format: organism-based; settings: in vivo, po, 0.5 h; summary of the method: as §6
[28] = Toxicity in Swiss mouse assessed as change in plasma ALT level at 10 mg/kg, ig measured after 30 mins (reference value: 110.90 +/- 12.4 IU/L); format: organism-based; settings: in vivo, po, 0.5 h; summary of the method: as §6
Brain [29] = assay: Antioxidant activity in Swiss mouse brain cerebral tissue assessed as inhibition of SNP-induced lipid peroxidation by measuring TBARS level at 50 uM incubated for 1 hr relative to control; format: functional, tissue-based; set-up: scale not given: the % may be the effect or the level left; summary of the method: as §1
Brain [30] = assay: Antioxidant activity in Swiss mouse brain cerebral tissue assessed as inhibition of SNP-induced lipid peroxidation by measuring TBARS level at 100 uM incubated for 1 hr relative to control; format: functional, tissue-based; set-up: scale not given: the % may be the effect or the level left; summary of the method: as §1
Brain [31] = assay: Antioxidant activity in Swiss mouse brain cerebral tissue assessed as inhibition of SNP-induced lipid peroxidation by measuring TBARS level at 500 uM incubated for 1 hr relative to control; format: functional, tissue-based; set-up: scale not given: the % may be the effect or the level left; summary of the method: as §1
Brain [32] = assay: Antioxidant activity in Swiss mouse brain cerebral tissue assessed as inhibition of sodium azide-induced reactive species production by measuring fluorescence unit at 50 uM by DCHF-DA dye based spectrofluorimetric method (reference value: 139 +/- 26.8 U); format: functional
Brain [33] = assay: Antioxidant activity in Swiss mouse brain cerebral tissue assessed as inhibition of sodium azide-induced reactive species production by measuring fluorescence unit at 100 uM by DCHF-DA dye based spectrofluorimetric method (reference value: 139 +/- 26.8 U); format: functional

Compound | Activity (Brain [1]) [%] | Activity (Brain [2]) [U] | Activity [3] | Activity [4] [%] | Activity [5] [%] | Activity [11] | Activity [12] | Activity [13] | Activity [14] [%] | Activity [15] [%] | Activity [16] [%] | Activity [17] [%] | Activity [20] [g⁻¹] | Activity [21] [g⁻¹] | Activity [22] [g⁻¹] | Activity [23] [nmol/g] | Activity [24] [U/min] | Activity [25] [mg/dL] | Activity [26] [mg/dL] | Activity [27] [IU/L] | other results
Cc1c(C)c2c(c(C)c1O)CCC(C)(C(=O)O)O2 (stereo not drawn) [TROLOX] | 29.8 | 99 | 0.39 | 93.5 | 94.3 | – | – | – | – | – | – | – | – | – | – | – | – | – | – | – | –
CCOP(=O)(OCC)[Se]c1ccccc1 | – | – | – | – | – | – | – | – | – | – | – | – | – | – | – | – | – | – | – | – | Stabilty [6]: Stable; Stabilty [7]: Stable; Stabilty [8]: Stable; Stabilty [9]: Stable; Stabilty [10]: Stable
O=P(OCc1ccccc1)(OCc1ccccc1)[Se]c1ccccc1 | 59.5 | 61.7 | 0.16 | 2.19 | 3.85 | 0.23 | 0.4 | 1.02 | 3.94 | 3.72 | 5.04 | 3.06 | 83 | 263.8 | 580.5 | 6.39 | 17.54 | 98.59 | 1.52 | 155.3 | Activity [18]: 1.86%; Activity [19]: 12.4%; Activity [28]: 138.1 IU/L
COP(=O)(OC)[Se]c1ccccc1 | 84.7 | 71.5 | 0.11 | 5.53 | 5.02 | 0.12 | 0.12 | 0.16 | 7.83 | 4.68 | 21.9 | 10.3 | 87.34 | 326 | 676.6 | 7.18 | 25.94 | 80.3 | 1.78 | 151.2 | Activity (Brain [29]): 80.6%; Activity (Brain [30]): 85.9%; Activity (Brain [31]): 79.8%; Activity [28]: 117.4 IU/L
CCCCOP(=O)(OCCCC)[Se]c1ccccc1 | 79.3 | 98.3 | 0.11 | 6.14 | 1.92 | 0.15 | 0.15 | 0.3 | 18.4 | 12.2 | 7.38 | 8.76 | 87.71 | 249.4 | 371 | 5.5 | 23.85 | 105 | 1.75 | 159.3 | Activity (Brain [29]): 83.8%; Activity (Brain [30]): 90.4%; Activity (Brain [31]): 57%; Activity (Brain [32]): 76.1 U; Activity (Brain [33]): 61.4 U; Activity [18]: 3.84%; Activity [19]: 2.34%; Activity [28]: 140 IU/L
COc1ccc([Se]P(=O)(OC)OC)cc1 | 87.6 | 94 | 0.16 | 3.72 | 6.76 | 0.16 | 0.19 | 0.26 | 6.95 | 11.9 | 19.1 | 8.6 | 64.64 | 280.8 | 422.5 | 4.98 | 13.47 | 74.39 | 2.36 | 151 | Activity (Brain [29]): 78.6%; Activity (Brain [30]): 78.1%; Activity (Brain [31]): 58%; Activity (Brain [32]): 94.1 U; Activity (Brain [33]): 67.2 U; Activity [18]: 6.91%; Activity [19]: 19.8%; Activity [28]: 119.5 IU/L
